According to ChEMBL document CHEMBL3351822, “Spongiapyridine and related spongians isolated from an Indonesian Spongia sp” (J Nat Prod, 2014):
Active and inactive are the calls of the source. The calls are words filed in the database; no cut-off is given here.

Experiments:
Aromatase [1] = biological target: T1, Aromatase (Homo sapiens, UniProt P11511); assay: Inhibition of aromatase (unknown origin) using dibenzylfluorescein substrate after 24 hrs by fluorescence assay
T1 sequence (P11511 whole entry): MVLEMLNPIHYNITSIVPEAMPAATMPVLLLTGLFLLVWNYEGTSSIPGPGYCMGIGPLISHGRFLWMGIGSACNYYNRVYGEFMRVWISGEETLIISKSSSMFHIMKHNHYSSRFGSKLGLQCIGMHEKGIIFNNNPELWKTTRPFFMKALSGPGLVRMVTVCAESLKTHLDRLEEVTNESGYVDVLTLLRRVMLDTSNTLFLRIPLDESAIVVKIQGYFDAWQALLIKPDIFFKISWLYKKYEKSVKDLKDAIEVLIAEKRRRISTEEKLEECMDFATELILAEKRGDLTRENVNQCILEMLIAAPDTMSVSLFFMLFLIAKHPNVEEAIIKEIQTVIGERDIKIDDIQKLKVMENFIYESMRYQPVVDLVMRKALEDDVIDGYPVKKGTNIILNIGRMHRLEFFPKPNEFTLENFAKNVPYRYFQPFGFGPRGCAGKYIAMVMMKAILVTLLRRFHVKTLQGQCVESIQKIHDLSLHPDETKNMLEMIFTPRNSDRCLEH

[2] = biological target: NAD(P)H dehydrogenase [quinone] 1 (Mus musculus) (UniProt Q64669); assay: Induction of quinone reductase 1 in mouse Hepa-1c1c7 cells after 48 hrs by MTT assay; assay type: cell-based
Sequence of NAD(P)H dehydrogenase [quinone] 1 (Mus musculus) (Q64669 whole entry): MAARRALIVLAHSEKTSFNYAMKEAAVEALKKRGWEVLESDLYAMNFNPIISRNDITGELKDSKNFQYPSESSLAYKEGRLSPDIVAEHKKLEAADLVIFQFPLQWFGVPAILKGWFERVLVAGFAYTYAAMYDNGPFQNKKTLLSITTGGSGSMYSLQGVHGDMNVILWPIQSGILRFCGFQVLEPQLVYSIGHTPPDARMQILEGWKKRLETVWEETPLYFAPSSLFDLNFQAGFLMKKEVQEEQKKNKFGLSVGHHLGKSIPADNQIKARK
Procedure, shortened: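 QR1 induction measured in cultured murine Hepa 1c1c7 hepatoma cells. Potency is expressed as the CD value, the test-compound concentration needed to double QR1 enzymatic activity.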

[3] = biological target: T2, Nitric oxide synthase, inducible (Mus musculus) (UniProt P29477); assay: Inhibition of LPS-induced iNOS activity in mouse RAW264.7 cells after 24 hrs; assay type: cell-based
T2 sequence (whole entry): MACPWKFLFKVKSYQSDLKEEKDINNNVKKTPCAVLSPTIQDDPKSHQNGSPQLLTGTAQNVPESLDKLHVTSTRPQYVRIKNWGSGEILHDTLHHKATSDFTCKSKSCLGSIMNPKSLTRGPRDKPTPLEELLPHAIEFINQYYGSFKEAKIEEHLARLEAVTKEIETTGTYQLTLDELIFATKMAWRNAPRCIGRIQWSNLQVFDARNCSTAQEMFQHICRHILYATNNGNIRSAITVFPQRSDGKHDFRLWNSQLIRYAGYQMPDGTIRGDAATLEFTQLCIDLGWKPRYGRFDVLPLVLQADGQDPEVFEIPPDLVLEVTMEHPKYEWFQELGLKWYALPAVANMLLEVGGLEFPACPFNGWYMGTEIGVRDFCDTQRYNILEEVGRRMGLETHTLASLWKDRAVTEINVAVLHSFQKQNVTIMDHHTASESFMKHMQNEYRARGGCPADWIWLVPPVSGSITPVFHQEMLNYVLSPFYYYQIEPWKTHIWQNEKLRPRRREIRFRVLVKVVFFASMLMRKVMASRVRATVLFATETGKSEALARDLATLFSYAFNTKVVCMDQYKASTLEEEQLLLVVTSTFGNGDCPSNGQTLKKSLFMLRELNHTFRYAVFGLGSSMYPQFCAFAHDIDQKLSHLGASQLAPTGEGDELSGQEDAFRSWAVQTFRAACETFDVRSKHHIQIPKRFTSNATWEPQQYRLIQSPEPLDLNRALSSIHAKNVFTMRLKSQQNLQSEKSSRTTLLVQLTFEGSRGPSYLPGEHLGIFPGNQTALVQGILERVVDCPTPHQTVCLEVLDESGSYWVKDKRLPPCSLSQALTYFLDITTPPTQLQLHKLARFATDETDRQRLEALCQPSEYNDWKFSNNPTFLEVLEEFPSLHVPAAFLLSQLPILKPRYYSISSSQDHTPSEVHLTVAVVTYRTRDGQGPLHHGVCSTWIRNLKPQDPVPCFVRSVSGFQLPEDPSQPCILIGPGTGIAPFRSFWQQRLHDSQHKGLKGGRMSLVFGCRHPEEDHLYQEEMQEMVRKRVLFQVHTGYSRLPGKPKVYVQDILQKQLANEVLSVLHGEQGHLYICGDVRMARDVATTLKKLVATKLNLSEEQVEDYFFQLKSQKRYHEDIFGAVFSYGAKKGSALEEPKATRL

[4] = biological target: Beta-secretase 1 (Homo sapiens) (UniProt P56817); assay: Inhibition of BACE1 (unknown origin) assessed as proteolytic cleavage of amyloid precursor protein after 16 hrs at < 100 uM by chemiluminescence assay
Sequence of Beta-secretase 1 (Homo sapiens) (P56817 whole entry): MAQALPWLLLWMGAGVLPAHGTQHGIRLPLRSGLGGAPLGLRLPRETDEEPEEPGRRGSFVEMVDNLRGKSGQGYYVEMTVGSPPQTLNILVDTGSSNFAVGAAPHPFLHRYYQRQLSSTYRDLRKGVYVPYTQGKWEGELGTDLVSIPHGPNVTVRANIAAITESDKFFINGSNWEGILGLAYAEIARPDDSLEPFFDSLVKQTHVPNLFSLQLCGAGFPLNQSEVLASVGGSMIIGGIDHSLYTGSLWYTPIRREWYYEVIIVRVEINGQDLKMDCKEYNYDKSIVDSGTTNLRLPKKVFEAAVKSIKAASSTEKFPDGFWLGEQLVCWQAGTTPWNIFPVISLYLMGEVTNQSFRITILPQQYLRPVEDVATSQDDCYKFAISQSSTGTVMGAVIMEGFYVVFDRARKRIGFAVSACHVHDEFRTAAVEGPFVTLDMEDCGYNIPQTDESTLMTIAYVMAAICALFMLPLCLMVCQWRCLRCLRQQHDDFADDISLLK

[5] = biological target: Nuclear factor NF-kappa-B complex (Homo sapiens) (UniProt Q00653+P19838+Q04206); assay: Inhibition of TNF-alpha-induced NF-kappaB activity in HEK293 cells after 6 hrs by luciferase reporter gene assay; assay type: cell-based
Sequence of Nuclear factor NF-kappa-B complex (Homo sapiens) (P19838 whole entry, looked up): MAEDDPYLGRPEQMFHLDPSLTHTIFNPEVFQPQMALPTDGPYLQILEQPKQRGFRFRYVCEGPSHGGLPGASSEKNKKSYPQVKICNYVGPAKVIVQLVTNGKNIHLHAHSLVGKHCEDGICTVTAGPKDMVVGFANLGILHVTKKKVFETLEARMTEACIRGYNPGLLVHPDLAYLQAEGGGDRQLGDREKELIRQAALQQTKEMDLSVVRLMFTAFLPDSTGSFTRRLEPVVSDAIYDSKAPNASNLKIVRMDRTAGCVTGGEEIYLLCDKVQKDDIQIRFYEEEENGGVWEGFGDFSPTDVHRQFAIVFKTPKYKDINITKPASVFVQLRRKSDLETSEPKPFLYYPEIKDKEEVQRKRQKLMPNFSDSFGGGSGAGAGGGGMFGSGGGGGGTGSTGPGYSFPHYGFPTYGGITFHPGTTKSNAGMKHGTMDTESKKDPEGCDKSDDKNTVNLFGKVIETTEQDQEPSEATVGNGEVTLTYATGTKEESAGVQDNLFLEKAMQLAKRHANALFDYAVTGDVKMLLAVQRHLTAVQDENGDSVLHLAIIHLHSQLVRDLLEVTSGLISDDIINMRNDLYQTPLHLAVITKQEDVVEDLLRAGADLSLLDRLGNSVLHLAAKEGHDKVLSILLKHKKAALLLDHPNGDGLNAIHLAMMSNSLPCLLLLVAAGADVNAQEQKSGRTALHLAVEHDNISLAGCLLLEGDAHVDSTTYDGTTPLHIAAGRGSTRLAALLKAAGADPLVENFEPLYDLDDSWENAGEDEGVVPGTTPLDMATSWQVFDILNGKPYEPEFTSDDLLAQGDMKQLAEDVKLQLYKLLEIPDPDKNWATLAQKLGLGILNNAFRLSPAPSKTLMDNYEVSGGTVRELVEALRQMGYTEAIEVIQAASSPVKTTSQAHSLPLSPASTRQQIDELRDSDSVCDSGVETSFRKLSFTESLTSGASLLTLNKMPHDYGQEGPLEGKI
Sequence of Nuclear factor NF-kappa-B complex (Homo sapiens) (Q00653 whole entry, looked up): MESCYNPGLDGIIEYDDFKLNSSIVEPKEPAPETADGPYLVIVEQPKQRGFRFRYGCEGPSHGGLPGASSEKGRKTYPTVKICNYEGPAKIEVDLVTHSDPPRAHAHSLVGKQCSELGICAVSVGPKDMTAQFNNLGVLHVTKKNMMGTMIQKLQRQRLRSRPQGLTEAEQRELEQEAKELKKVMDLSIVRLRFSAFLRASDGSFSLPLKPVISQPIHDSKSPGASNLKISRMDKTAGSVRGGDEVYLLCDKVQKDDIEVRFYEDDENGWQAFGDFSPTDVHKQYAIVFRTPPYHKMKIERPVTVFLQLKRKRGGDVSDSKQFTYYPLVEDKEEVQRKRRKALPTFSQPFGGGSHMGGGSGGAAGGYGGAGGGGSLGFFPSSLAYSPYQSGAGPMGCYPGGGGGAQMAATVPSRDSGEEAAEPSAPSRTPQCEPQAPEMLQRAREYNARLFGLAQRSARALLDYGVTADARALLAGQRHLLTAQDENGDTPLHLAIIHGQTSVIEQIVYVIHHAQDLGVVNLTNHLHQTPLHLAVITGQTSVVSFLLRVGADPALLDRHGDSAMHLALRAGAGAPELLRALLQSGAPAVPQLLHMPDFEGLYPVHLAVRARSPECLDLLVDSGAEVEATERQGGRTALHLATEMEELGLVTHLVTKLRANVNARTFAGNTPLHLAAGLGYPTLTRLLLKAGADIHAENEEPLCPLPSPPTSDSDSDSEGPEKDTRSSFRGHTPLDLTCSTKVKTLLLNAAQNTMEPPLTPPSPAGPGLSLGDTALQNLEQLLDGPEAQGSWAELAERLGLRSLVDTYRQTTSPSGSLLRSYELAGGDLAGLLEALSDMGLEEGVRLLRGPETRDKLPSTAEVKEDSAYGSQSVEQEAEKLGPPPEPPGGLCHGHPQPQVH
Sequence of Nuclear factor NF-kappa-B complex (Homo sapiens) (Q04206 whole entry, looked up): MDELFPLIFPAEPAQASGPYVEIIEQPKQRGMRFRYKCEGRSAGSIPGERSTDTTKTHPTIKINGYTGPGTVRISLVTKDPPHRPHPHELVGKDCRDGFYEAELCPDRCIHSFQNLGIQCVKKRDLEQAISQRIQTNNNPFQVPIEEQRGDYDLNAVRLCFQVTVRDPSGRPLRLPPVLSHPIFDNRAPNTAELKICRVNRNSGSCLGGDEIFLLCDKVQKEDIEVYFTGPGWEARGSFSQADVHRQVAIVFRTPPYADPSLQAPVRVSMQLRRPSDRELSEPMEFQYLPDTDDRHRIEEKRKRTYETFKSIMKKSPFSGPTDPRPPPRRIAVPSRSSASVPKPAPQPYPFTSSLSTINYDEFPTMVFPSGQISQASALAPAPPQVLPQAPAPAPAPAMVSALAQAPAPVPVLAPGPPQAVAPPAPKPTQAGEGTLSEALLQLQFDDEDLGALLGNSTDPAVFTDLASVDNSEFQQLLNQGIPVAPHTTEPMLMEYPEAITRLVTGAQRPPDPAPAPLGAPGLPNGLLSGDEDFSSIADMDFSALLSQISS

Aromatase [6] = biological target: T1, Aromatase; assay: Inhibition of aromatase (unknown origin) using dibenzylfluorescein substrate at 50 uM after 24 hrs by fluorescence assay

| SMILES | IC50 (Aromatase [1]) [µM] | CD [2] [µM] | inhibition [3] | inhibition [4] | ED50 [5] [µM] | inhibition at 50 µM (Aromatase [6]) [%] |
| --- | --- | --- | --- | --- | --- | --- |
| CC1=C(O)C(=O)C[C@]2(C)[C@H]3CCc4cocc4[C@]3(CO)CCC12O (some centres not stated) | 34.4 | 11.2 | inactive | inactive | > 50 |  |
| CC1=C(O)C(=O)C[C@@]2(C)[C@H]1CC[C@@]1(CO)c3cnccc3C(=O)C[C@@H]12 |  |  | inactive | inactive | > 50 | < 50 |
| CC1=C(O)C(=O)C[C@@]2(C)[C@H]1CC[C@@]1(CO)c3cocc3CC[C@@H]12 |  |  | inactive | inactive | > 50 | < 50 |
| C[C@]12CC(=O)OC[C@@](C)(C(=O)O)[C@@H]1CC[C@@]1(CO)c3cocc3CC[C@@H]12 |  |  | inactive | inactive | > 50 | < 50 |
